Experimental data reported in ChEMBL document CHEMBL1126893, “Synthesis and CLOGP correlation of imidooxy anticonvulsants” (J Med Chem, 1993).

How the values were obtained:
Mus musculus [1] = organism: Mus musculus; test: animal or person
Mus musculus [2] = test: Time of peak effect of activity of compound was measured by both MES and sc Met test in mice; type: functional
Procedure, shortened: (§1)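 Phase II quantification in mice after ip dosing. ED50 (scMet or MES) measured at the time of peak effect. TD50 (rotorod neurologic deficit) measured at the time of peak neurologic deficit. Medians and 95% confidence limits by the Litchfield-Wilcoxon method. Protective index = TD50/ED50. Time of peak effect determined in the MES or scMet test.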

Mus musculus [3] = test: Time of peak effect of toxicity of compound was measured by both MES and sc Met test in mice; type: functional
Procedure, shortened: as §1

Mus musculus [4] = test: Effective dose was measured in mouse by maximal electroshock method by ip administration; type: functional
Procedure, shortened: as §1

Mus musculus [5] = test: Anticonvulsant activity was measured by subcutaneous pentylenetetrazole test on mice at 4 h at the dose of 300 mg/kg; number of animals protected/number of animals tested, 0/1; type: functional
Mus musculus [6] = test: Anticonvulsant activity was measured by maximal electroshock test on mice at 30 min at the dose of 300 mg/kg; number of animals protected/number of animals tested, 1/1; type: functional
Mus musculus [7] = test: Anticonvulsant activity was measured by subcutaneous pentylenetetrazole test on mice at 30 min at the dose of 100 mg/kg; number of animals protected/number of animals tested, 0/1; type: functional
Mus musculus [8] = test: Anticonvulsant activity was measured by maximal electroshock test on mice at 050 hr at the dose of 50 mg/kg; number of animals protected/number of animals tested, 0/4; type: functional
Mus musculus [9] = test: Anticonvulsant activity was measured by maximal electroshock test on mice at 2 hr at the dose of 50 mg/kg; number of animals protected/number of animals tested, 1/4; type: functional
Mus musculus [10] = test: Anticonvulsant activity was measured by maximal electroshock test on mice at 4 hr at the dose of 100 mg/kg; number of animals protected/number of animals tested, 0/3; type: functional
Mus musculus [11] = test: Anticonvulsant activity was measured by rotarod toxicity teston mice at 0.25 hr at the dose of 50 mg/kg; number of animals protected/number of animals tested, 0/4; type: functional
Mus musculus [12] = test: Anticonvulsant activity was measured by rotarod toxicity test on mice at 4 hr at the dose of 100 mg/kg; number of animals protected/number of animals tested, 0/4; type: functional
Mus musculus [13] = test: Anticonvulsant activity was measured by rotarod toxicity teston mice at 0.50 hr at the dose of 50 mg/kg; number of animals protected/number of animals tested, 0/4; type: functional
Mus musculus [14] = test: Anticonvulsant activity was measured by maximal electroshock test on mice at 1 hr at the dose of 50 mg/kg; number of animals protected/number of animals tested, 0/4; type: functional
Mus musculus [15] = test: Anticonvulsant activity was measured by rotarod toxicity test on mice at 30 min at the dose of 100 mg/kg; number of animals protected/number of animals tested, 0/8; type: functional
Mus musculus [16] = test: Anticonvulsant activity was measured by rotarod toxicity test on mice at 30 min at the dose of 300 mg/kg; number of animals protected/number of animals tested, 4/4; type: functional
Mus musculus [17] = test: Anticonvulsant activity was measured by maximal electroshock test on mice at 4 hr at the dose of 300 mg/kg; number of animals protected/number of animals tested, 0/1; type: functional
Mus musculus [18] = test: Anticonvulsant activity was measured by subcutaneous pentylenetetrazole test on mice at 4 hr at the dose of 100 mg/kg; number of animals protected/number of animals tested, 0/1; type: functional
Mus musculus [19] = test: Anticonvulsant activity was measured by maximal electroshock test on mice at 4 hr at the dose of 50 mg/kg; number of animals protected/number of animals tested, 0/4; type: functional
Mus musculus [20] = test: Anticonvulsant activity was measured by rotarod toxicity test on mice at 2 hr at the dose of 50 mg/kg; number of animals protected/number of animals tested, 0/4; type: functional
Mus musculus [21] = test: Anticonvulsant activity was measured by subcutaneous pentylenetetrazole test on mice at 30 min at the dose of 300 mg/kg; number of animals protected/number of animals tested, 0/1; type: functional
Mus musculus [22] = test: Anticonvulsant activity was measured by rotarod toxicity test on mice at 4 hr at the dose of 300 mg/kg; number of animals protected/number of animals tested, 0/2; type: functional
Mus musculus [23] = test: Anticonvulsant activity was measured by maximal electroshock test on mice at 0.25 hr at the dose of 50 mg/kg; number of animals protected/number of animals tested, 0/4; type: functional
Mus musculus [24] = test: Anticonvulsant activity was measured by rotarod toxicity test on mice at 1 hr at the dose of 50 mg/kg; number of animals protected/number of animals tested, 0/4; type: functional
Mus musculus [25] = test: Anticonvulsant activity was measured by rotarod toxicity test on mice at 4 hr at the dose of 50 mg/kg; number of animals protected/number of animals tested, 0/4; type: functional
Mus musculus [26] = test: Anticonvulsant activity was measured by maximal electroshock test on mice at 30 min at the dose of 100 mg/kg; number of animals protected/number of animals tested, 0/3; type: functional
Mus musculus [27] = test: Anticonvulsant activity was measured by maximal electroshock test on mice at 4 h at the dose of 300 mg/kg; number of animals protected/number of animals tested 0/1; type: functional
Mus musculus [28] = test: Anticonvulsant activity was measured by maximal electroshock test on mice at 30 min at the dose of 300 mg/kg; number of animals protected/number of animals tested 1/1; type: functional
Mus musculus [29] = test: Anticonvulsant activity was measured by rotarod toxicity test on mice at 4 h at the dose of 300 mg/kg; number of animals protected/number of animals tested 0/2; type: functional
Mus musculus [30] = test: Anticonvulsant activity was measured by subcutaneous pentylenetetrazole test on mice at 4 hr at the dose of 300 mg/kg; number of animals protected/number of animals tested 0/1; type: functional
Mus musculus [31] = test: Anticonvulsant activity was measured by maximal electroshock test on mice at 0.25 hr at the dose of 100 mg/kg; number of animals protected/number of animals tested 2/2; type: functional
Mus musculus [32] = organism: Mus musculus; test: Protective index (TD50/ED50) value in scMET test in mice; type: functional
Procedure, shortened: as §1

Mus musculus [33] = test: Anticonvulsant activity was measured by subcutaneous pentylenetetrazole test on mice at 30 min at the dose of 300 mg/kg; number of animals protected/number of animals tested 1/1; type: functional
Mus musculus [34] = test: Anticonvulsant activity was measured by rotarod toxicity test on mice at 0.25 hr at the dose of 100 mg/kg; number of animals protected/number of animals tested 0/4; type: functional
Mus musculus [35] = test: Anticonvulsant activity was measured by subcutaneous pentylenetetrazole test on mice at 0.25 hr at the dose of 100 mg/kg; number of animals protected/number of animals tested 2/2; type: functional
Mus musculus [36] = test: Anticonvulsant activity was measured by rotarod toxicity test on mice at 1 hr at the dose of 100 mg/kg; number of animals protected/number of animals tested 0/4; type: functional
Mus musculus [37] = test: Anticonvulsant activity was measured by subcutaneous maximal electroshock test on mice at 1 hr at the dose of 100 mg/kg; number of animals protected/number of animals tested 1/2; type: functional
Mus musculus [38] = organism: Mus musculus; test: Protective index (TD50/ED50) value in MES test in mice; type: functional
Mus musculus [39] = test: Anticonvulsant activity was measured by rotarod toxicity test on mice at 30 min at the dose of 300 mg/kg; number of animals protected/number of animals tested 4/4; type: functional
Mus musculus [40] = test: Anticonvulsant activity was measured by subcutaneous pentylenetetrazole test on mice at 1 hr at the dose of 100 mg/kg; number of animals protected/number of animals tested 0/2; type: functional
Rattus norvegicus = test: Effective dose was measured in rat by maximal electroshock method by ip administration; type: functional
Mus musculus [41] = test: Anticonvulsant activity was measured by maximal electroshock test on mice at 1 hr at the dose of 50 mg/kg; number of animals protected/number of animals tested, 1/4; type: functional
Mus musculus [42] = test: Anticonvulsant activity was measured by subcutaneous pentylenetetrazole test on mice at 30 min at the dose of 300 mg/kg; number of animals protected/number of animals tested, 1/1; type: functional
Mus musculus [43] = test: Anticonvulsant activity was measured by maximal electroshock test on mice at 050 hr at the dose of 50 mg/kg; number of animals protected/number of animals tested, 1/4; type: functional
Mus musculus [44] = test: Anticonvulsant activity was measured by maximal electroshock test on mice at 30 min at the dose of 100 mg/kg; number of animals protected/number of animals tested, 2/3; type: functional
Mus musculus [45] = test: Anticonvulsant activity was measured by maximal electroshock test on mice at 2 hr at the dose of 50 mg/kg; number of animals protected/number of animals tested, 2/4; type: functional
Mus musculus [46] = test: Anticonvulsant activity was measured by rotarod toxicity teston mice at 0.25 hr at the dose of 100 mg/kg; number of animals protected/number of animals tested 0/2; type: functional
Mus musculus [47] = test: Anticonvulsant activity was measured by rotarod toxicity test on mice at 30 min at the dose of 300 mg/kg; number of animals protected/number of animals tested 0/4; type: functional
Mus musculus [48] = test: Anticonvulsant activity was measured by rotarod toxicity test on mice at 1 hr at the dose of 100 mg/kg; number of animals protected/number of animals tested, 0/2; type: functional
Mus musculus [49] = test: Anticonvulsant activity was measured by maximal electroshock test on mice at 0.25 hr at the dose of 100 mg/kg; number of animals protected/number of animals tested 0/2; type: functional
Mus musculus [50] = test: Effective dose was measured in mouse by subcutaneous pentylenetetrazole method by ip administration.; type: functional
Procedure, shortened: as §1

Mus musculus [51] = test: Effective dose was measured in mouse by maximal electroshock method by ip administration.; type: functional
Procedure, shortened: as §1

CCCC(CCC)C(=O)O [VALPROIC ACID]
ED50 (Mus musculus [1]): 149 mg/kg | TPE (Mus musculus [2]): 0.25 toxicity | TPE (Mus musculus [3]): 0.25

NC(=O)N1c2ccccc2C=Cc2ccccc21 [CARBAMAZEPINE]
TPE (Mus musculus [2]): 0.25 | TPE (Mus musculus [3]): 0.25 | ED50 (Mus musculus [4]): 8.8 mg/kg

O=C1CC2(CCCC2)C(=O)N1OCc1ccccc1Cl
Ratio (Mus musculus [5]): 0 | Ratio (Mus musculus [6]): 1 | Ratio (Mus musculus [7]): 0 | Ratio (Mus musculus [8]): 0 | Ratio (Mus musculus [9]): 1 | Ratio (Mus musculus [10]): 0 | Ratio (Mus musculus [11]): 0 | Ratio (Mus musculus [12]): 0 | Ratio (Mus musculus [13]): 0 | Ratio (Mus musculus [14]): 0 | Ratio (Mus musculus [15]): 0 | Ratio (Mus musculus [16]): 4 | Ratio (Mus musculus [17]): 0 | Ratio (Mus musculus [18]): 0 | Ratio (Mus musculus [19]): 0 | Ratio (Mus musculus [20]): 0 | Ratio (Mus musculus [21]): 0 | Ratio (Mus musculus [22]): 0 | Ratio (Mus musculus [23]): 0 | Ratio (Mus musculus [24]): 0 | Ratio (Mus musculus [25]): 0 | Ratio (Mus musculus [26]): 0

O=C1CC2(CCCC2)C(=O)N1OCc1ccccc1Br
Ratio (Mus musculus [27]): 0 | Ratio (Mus musculus [28]): 1 | TPE (Mus musculus [2]): 0.25 | Ratio (Mus musculus [29]): 0 | Ratio (Mus musculus [30]): 0 | TPE (Mus musculus [3]): 0.25 | Ratio (Mus musculus [31]): 2 | PI (Mus musculus [32]): 1.7 | Ratio (Mus musculus [33]): 1 | Ratio (Mus musculus [34]): 0 | Ratio (Mus musculus [35]): 2 | Ratio (Mus musculus [36]): 0 | Ratio (Mus musculus [37]): 1 | PI (Mus musculus [38]): 2.3 | Ratio (Mus musculus [39]): 4 | Ratio (Mus musculus [40]): 0

CCC1(C)CC(=O)NC1=O (centres undefined) [ETHOSUXIMIDE]
TPE (Mus musculus [2]): 0.5 toxicity | TPE (Mus musculus [3]): 0.5 | ED50 (Rattus norvegicus): > 1000 mg/kg

O=C1CC2(CCCC2)C(=O)N1OCc1ccccc1F
Ratio (Mus musculus [5]): 0 | Ratio (Mus musculus [41]): 1 | Ratio (Mus musculus [6]): 1 | Ratio (Mus musculus [7]): 0 | Ratio (Mus musculus [42]): 1 | Ratio (Mus musculus [10]): 0 | Ratio (Mus musculus [11]): 0 | Ratio (Mus musculus [12]): 0 | Ratio (Mus musculus [13]): 0 | Ratio (Mus musculus [43]): 1 | Ratio (Mus musculus [15]): 0 | Ratio (Mus musculus [44]): 2 | Ratio (Mus musculus [16]): 4 | Ratio (Mus musculus [17]): 0 | Ratio (Mus musculus [18]): 0 | Ratio (Mus musculus [19]): 0 | Ratio (Mus musculus [20]): 0 | Ratio (Mus musculus [22]): 0 | Ratio (Mus musculus [23]): 0 | Ratio (Mus musculus [24]): 0 | Ratio (Mus musculus [25]): 0 | Ratio (Mus musculus [45]): 2

O=C1CC2(CCCC2)C(=O)N1OCc1ccc(C(F)(F)F)cc1
Ratio (Mus musculus [46]): 0 | Ratio (Mus musculus [27]): 0 | Ratio (Mus musculus [28]): 1 | TPE (Mus musculus [2]): 2 | Ratio (Mus musculus [29]): 0 | Ratio (Mus musculus [30]): 0 | TPE (Mus musculus [3]): 0.25 | PI (Mus musculus [32]): >1.7 | Ratio (Mus musculus [33]): 1 | Ratio (Mus musculus [47]): 0 | Ratio (Mus musculus [48]): 0 | Ratio (Mus musculus [49]): 0 | PI (Mus musculus [38]): >1.7 | ED50 (Mus musculus [50]): 300 mg/kg | ED50 (Mus musculus [51]): 300 mg/kg
